{"data": "Assay results from different studies", "MMP14": "Matrix metalloproteinase-14 (MMP14, Homo sapiens, UniProt P50281)", "Kir1 channel protein": "Kir1 channel protein (Aedes aegypti, UniProt L0EQS9)", "note": "Each line is one published result; the experiments were not run side by side."}
{"SMILES": "Cc1noc(-c2cc3cc(-c4nc(C(=O)NCC5CCOCC5)[nH]c4C)ccc3[nH]2)n1", "target": "MMP14", "test": "enzyme activity, inhibitor", "IC50 [nM]": "> 20000"}
{"SMILES": "O=C(O)c1cc2ccccc2c(Cc2c(O)c(C(=O)O)cc3ccccc23)c1O", "target": "DNA polymerase eta (POLH, Homo sapiens, UniProt Q9Y253)", "test": "enzyme activity, inhibitor", "IC50 [nM]": 79000}
{"SMILES": "CN1CCN(c2ccc(Nc3ncc4cc(C#N)c(=O)n(C5CCCC5)c4n3)cc2)CC1", "target": "Receptor tyrosine-protein kinase erbB-4 (ERBB4, Homo sapiens, UniProt Q15303)", "test": "enzyme activity, inhibitor", "IC50 [nM]": 3090}
{"SMILES": "O=[N+]([O-])c1ccc(N2CCN(S(=O)(=O)c3ccc(Cl)cc3)CC2)cc1NCc1ccncc1", "target": "Kir1 channel protein", "test": "ion flux, inhibitor", "IC50 [nM]": 750}
{"SMILES": "O=C(Oc1nsnc1N1CCc2ccccc2C1)N1CCCCC1", "target": "Monoacylglycerol lipase ABHD6 (ABHD6, Homo sapiens, UniProt Q9BV23)", "test": "enzyme activity, inhibitor, fluorescence", "setting": "lysate", "IC50 [nM]": 460}
{"SMILES": "Cn1nc(C(=O)NCc2ccc(C(=O)O)cc2)cc1-c1ccc2[nH]c(-c3cncnc3)cc2c1", "target": "MMP14", "test": "enzyme activity, inhibitor", "IC50 [nM]": "> 20000"}
{"SMILES": "N#Cc1ccc(N2CCN(S(=O)(=O)c3ccc(F)cc3)CC2)cc1NCc1ccncc1", "target": "Kir1 channel protein", "test": "ion flux, inhibitor", "IC50 [nM]": 361}
{"SMILES": "NC(=O)c1cccc(-c2cccc(OC(=O)NC3CCCCC3)c2)c1", "target": "Arylacetamide deacetylase (Homo sapiens, UniProt P22760)", "test": "enzyme activity, inhibitor", "IC50 [nM]": 190}
{"SMILES": "O=S(=O)(c1ccc(F)cc1)N1CCN(c2cccc(NCc3ccncc3)c2)CC1", "target": "Kir1 channel protein", "test": "ion flux, inhibitor", "IC50 [nM]": "4000 to 9000"}
{"SMILES": "CC1=CC(=O)C(C(C)C)=CC1=O", "target": "Cytochrome P450 2E1 (CYP2E1, Homo sapiens, UniProt P05181)", "test": "enzyme activity, inhibitor, HPLC", "IC50 [nM]": 97000}
{"SMILES": "O=[N+]([O-])c1ccc(N2CCN(S(=O)(=O)c3ccc(Cl)cc3)CC2)cc1NCc1ccco1", "target": "Kir1 channel protein", "test": "ion flux, inhibitor", "IC50 [nM]": 840}
{"SMILES": "COc1ccc(F)cc1C(=O)NCc1ccc(-c2nn([C@@H](C)C(F)(F)F)c(N)c2C(N)=O)cc1", "target": "Tyrosine-protein kinase BTK (BTK, Homo sapiens, UniProt Q06187, C481G)", "test": "phosphorylation in cells, inhibitor", "IC50 [nM]": 13.9}
{"SMILES": "CCNC(=O)c1nc(-c2ccc3[nH]c(-c4nc(C)no4)cc3c2)c(C)[nH]1", "target": "MMP14", "test": "enzyme activity, inhibitor", "IC50 [nM]": "> 20000"}
{"SMILES": "Cc1cc(O)cc(C)c1C[C@H](NC(=O)[C@@H]1CCCN1C(=O)[C@H](CCCNC(=N)N)NC(=O)[C@H](CCCNC(=N)N)N(C)C(=O)CNC(=O)[C@@H](CO)NC(=O)CNC(=O)[C@H](Cc1cn(CCNC(=O)[C@H](CC(C)C)NC(=O)[C@H](CC(C)C)NC(=O)C2OC2C(=O)O)nn1)NC(=O)CN1CCN(CC(=O)O)CCN(CC(=O)O)CCN(CC(=O)O)CC1)C(=O)N[C@H](C(=O)N[C@@H](CC(C)C)C(=O)O)C(C)(C)C (mixture of isomers)", "target": "Neurotensin receptor type 1 (NTSR1, Homo sapiens, UniProt P30989)", "test": "ligand displacement, radioligand", "IC50 [nM]": 45}
{"SMILES": "CC[C@H](C)[C@H](NC(C)=O)C(=O)N[C@@H](CCC(=O)O)C(=O)N[C@H](C(=O)N[C@H](C=O)CC(=O)O)[C@@H](C)O", "target": "Caspase-4 (Casp4, Mus musculus, UniProt P70343)", "test": "enzyme activity, inhibitor", "IC50 [nM]": 86}
{"SMILES": "O=C(Nc1c[nH]nc1C(=O)NC1CCNCC1)c1cc(F)cc(F)c1", "target": "Cyclin-dependent kinase 17 (CDK17, Homo sapiens, UniProt Q00537)", "test": "target engagement in cells, BRET", "IC50 [nM]": 1900}
{"SMILES": "O=S(=O)(c1ccc(F)cc1)N1CCN(c2ccc(C(F)(F)F)c(NCc3ccncc3)c2)CC1", "target": "Kir1 channel protein", "test": "ion flux, inhibitor", "IC50 [nM]": "4000 to 9000"}
